The source of these data is ChEMBL document CHEMBL4382230, “Structure-activity relationships, biological evaluation and structural studies of novel pyrrolonaphthoxazepines as antitumor agents” (Eur J Med Chem, 2019).

In data set [1] the test system is HL-60. In words: Cell cycle arrest in human HL60 cells assessed as accumulation of cells at G2/M phase at 10 uM after 24 hrs by propidium iodide staining-based flow cytometric analysis. The class given is functional. In short, it runs like this:
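HL-60 exposed to 10 μM for 24 h, vehicle 0.1% DMSO. Cells plated at 2×10^5 cells/mL, stained in PBS with 0.1% sodium citrate, 0.1% NP40 and propidium iodide for 30 min at room temperature in the dark. DNA content by flow cytometry; G2/M fraction reported.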

For data set [2], the system named is HL-60. In words: Cytotoxicity against human HL60 cells assessed as reduction in cell viability after 72 hrs by alamar blue assay. The format is functional, cell-based. The note with it: HL-60, 72 h. In short, it runs like this:
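HL-60 at 300,000 cells/ml treated in triplicate with compound or vehicle (0.1% v/v DMSO) for 72 h. Cells then incubated in 10% (v/v) AlamarBlue and fluorescence read at excitation 544 nm, emission 590 nm. IC50 is the mean of at least three separate determinations.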

Data set [3] in a line: Cytotoxicity against human A2780AD cells after 48 hrs by MTT assay. The format is functional, cell-based. An outline of the steps: (§1)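 Cells seeded at 12,000 to 17,000 per well depending on line, incubated overnight, then given serial dilutions of ligand for 48 h. MTT at 2.5 mg/mL added for 4 h at 37 °C, formazan solubilized overnight (10% SDS, 45% dimethylformamide, pH 5.5), absorbance read at 595/690 nm. IC50 from log-dose response curves; mean ± SE of three independent assays.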

Data set [4] relates to NIH3T3. The data set can be described thus: Cytotoxicity against mouse NIH/3T3 cells after 48 hrs by MTT assay. The format is cell-based. The note with it: NIH3T3, 48 h. In short, it runs like this: as §1
A short description of data set [5]: Ratio of IC50 for human A2780AD cells to IC50 for human A2780 cells. The format is functional. In short, it runs like this:
(§2)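 Relative resistance: IC50 in the P-gp overexpressing resistant line divided by IC50 in the parental line. Both IC50s came from the 48 h MTT assay (serial dilutions, absorbance at 595/690 nm, log-dose response curves, three independent assays).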

The nature of data set [6]: Ratio of IC50 for mouse NIH/3T3 cells harboring MDR G185 to IC50 for mouse NIH/3T3 cells. In short, it runs like this:
as §2

Data set [7] deals with NIH3T3. The data set can be described thus: Cytotoxicity against mouse NIH/3T3 cells harboring MDR G185 after 48 hrs by MTT assay. The class given is functional, cell-based. The note with it: NIH3T3, 48 h. In short, it runs like this: as §1
The next data set concerns A2780. The data set can be described thus: Cytotoxicity against human A2780 cells after 48 hrs by MTT assay. The format is functional, cell-based. The note with it: A2780, 48 h. An outline of the steps:
as §1

Data set [8] deals with HCC827. In words: Cytotoxicity against human HCC827 cells assessed as reduction in cell survival at 0.1 to 10 uM after 50 to 60 hrs by MTT assay. The class given is functional, cell-based.
Data set [9] deals with T1, Tubulin (Homo sapiens) (UniProt P68371+Q9H4B7+P0DPH7+P68366+Q13509+Q71U36+P04350+Q3ZCM7+P07437+P68363+Q9BQE3+Q6PEY2+Q13885+Q9BVA1+Q9BUF5). The data set can be described thus: Inhibition of tubulin (unknown origin) polymerization at 27.5 uM measured over 70 mins by turbidity method. The class given is protein-complex assay. An outline of the steps: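 Tubulin at 25 µM in GAB buffer (10 mM sodium phosphate, 30% glycerol, 1 mM EGTA, 6 mM MgCl2, 1 mM GTP, pH 6.7) with 27.5 µM compound or DMSO vehicle. Turbidity is read at 355 nm for 70 min at 37 °C. Data are normalized to the initial stable absorbance plateau to correct for compound absorbance.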

The target of data set [10] is T1, Tubulin (Homo sapiens). In words: Displacement of podophyllotoxin from tubulin (unknown origin) by ultracentrifugation method. The format is protein-complex assay.
Data set [11] is described as follows: Apparent solubility of compound in sodium phosphate buffer at 15 uM after 20 mins. The class given is physicochemical.
The subject of data set [12] is HCC827. In words: Cytotoxicity against human HCC827 cells assessed as reduction in cell survival at 0.1 to 10 uM after 18 hrs by MTT assay. The format is functional, cell-based. An outline of the steps:
(§3)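 Seeded at 2,500 cells/well in medium with 10% serum. After adhesion, exposed to 0.1, 1 and 10 μM in medium with 5% serum for 18 h. Medium then replaced with fresh medium containing 1.2 mM MTT for 4 h; formazan dissolved in DMSO, absorbance at 540 nm. Results given as % of basal response.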

In a further data set the test system is GISTT1. In words: Cytotoxicity against human GISTT1 cells assessed as reduction in cell viability at 1 uM after 48 hrs by alamar blue assay. The class given is functional, cell-based. An outline of the steps: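 GIST-T1 seeded at 4000 cells/well, exposed to 1 or 10 μM for 48 h; viability read by AlamarBlue.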
For another data set, the system named is B16-F10. The data set can be described thus: Cytotoxicity against mouse B16F10 cells assessed as reduction in cell survival at 0.1 to 10 uM after 18 hrs by MTT assay. The format is functional, cell-based. In short, it runs like this:
as §3

In data set [13] the test system is NB-4. In words: Cell cycle arrest in human NB4 cells assessed as accumulation of cells at G1 phase after 24 hrs by propidium iodide staining-based flow cytometric analysis. The class given is functional. In short, it runs like this: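 NB4 cultured at 37 °C, 5% CO2 in RPMI-1640 with 10% heat-inactivated FBS. Treated at 50 and 100 nM, 1 and 10 μM for 24 h. Cells fixed/permeabilized in 70% ethanol overnight at 4 °C, then given RNase and 20 μg/ml PI for 30 min. Doublets excluded, 20,000 events per sample; cell-cycle phase distribution analysed.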

Another data set relates to B16-F1. In words: Cytotoxicity against mouse B16-F1 cells assessed as reduction in cell survival at 0.1 to 10 uM after 18 hrs by MTT assay. The class given is functional, cell-based. In short, it runs like this: as §3
Data set [14] deals with NB-4. In words: Induction of differentiation in human NB4 cells at 500 nM after 24 hrs in presence of ATRA by CD11c staining-based flow cytometric analysis. The class given is functional, cell-based. In short, it runs like this:
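NB4 exposed to 0.5 μM compound together with 1 μM ATRA for 24 h. Cells stained with PE-conjugated CD11c (mouse IgG1-PE control) for 1 h at 4 °C in the dark, washed, resuspended in PBS with propidium iodide (0.25 μg/mL), then analysed by flow cytometry. Biological triplicates, mean ± S.E.M.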

For a further data set, the system named is PC-9. The data set can be described thus: Cytotoxicity against human PC9 cells assessed as reduction in cell survival at 0.1 to 10 uM after 18 hrs by MTT assay. The class given is functional, cell-based. An outline of the steps: as §3
For data set [15], the target named is T1, Tubulin (Homo sapiens). The data set can be described thus: Binding affinity to tubulin (unknown origin) by analytical ultracentrifugation.
The test system of another data set is A549. The data set can be described thus: Cytotoxicity against human A549 cells assessed as reduction in cell survival at 0.1 to 10 uM after 18 hrs by MTT assay. The format is functional, cell-based. An outline of the steps: as §3
Data set [16] in a line: Solubility of compound in pH 7.4 aqueous solution after 12 hrs by HPLC analysis. The format is physicochemical. An outline of the steps:
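Water solubility at pH 7.4 measured by HPLC analysis.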

≈ marks a conversion by molar mass, not a printed value. Calls of active or inactive are those of the source. No cut-off for these calls is given here.

`CC(=O)NC1=C(c2cccc3ccccc23)Oc2cc3ccccc3cc2-n2cccc21`: the result in the data set with HL-60 [1] was Active.

For the compound `CCc1ccc2cccc(C3=C(OC(=O)N(CC)CC)c4cccn4-c4cc5ccccc5cc4O3)c2n1`, the result in the data set with HL-60 [1] was Active.

For `CCN(CC)C(=O)OC1=C(c2cccc3cccnc23)Oc2cc3ccccc3cc2-n2cccc21`, in the data set with HL-60 [2], the IC50 stood at 4580 nM.

For the compound `COc1cc2c(c(OC)c1OC)-c1ccc(OC)c(=O)cc1[C@@H](NC(C)=O)CC2` [COLCHICINE], the IC50 in data set [3] is 500 nM; with NIH3T3 [4], 25 nM; with NIH3T3 [7], 1120 nM; with A2780 it was 13.1 nM. Also, the “Ratio IC50” value in [5] amounted to 38.2; in data set [6], 44.7.

In the case of `CC(=O)OC1=C(c2cccc3cccnc23)Oc2cc3ccccc3cc2-n2cccc21`, in the data set with HCC827 [8], the result was inactive. In addition, the inhibition result on Tubulin (Homo sapiens) [9] and at Tubulin (Homo sapiens) [10] was “Active” in each case. In addition, the solubility at 20 min, 15 µM in [11] is 0.36 µM (≈ 0.151 µg/mL). The IC50 was 79 nM in [3]; 263 nM in the data set on HL-60 [2]; 34 nM with NIH3T3 [4]; 68 nM with NIH3T3 [7]; 76 nM with A2780. The outcome in the data set with HCC827 [12], in the data set with GISTT1, in the data set with B16-F10, in the data set with B16-F1, in the data set on NB-4 [14] and in the data set with PC-9 was Active. Besides, the outcome with HL-60 [1] and with A549 was Active. Also, the “Ratio IC50” value is listed as 1.03 in [5] and 2 in data set [6]. The Activity entry in the data set on NB-4 [13] is “Dose-dependent effect”. In addition, the Kb at Tubulin (Homo sapiens) [15] was found to be 115 ×10⁷ /M.

Regarding `CC(=O)OC1=C(c2cccc3cnccc23)Oc2cc3ccccc3cc2-n2cccc21`, the inhibition entry on Tubulin (Homo sapiens) [9] and at Tubulin (Homo sapiens) [10] was “Active” throughout. For the same compound, the solubility at 20 min, 15 µM in data set [11] stood at 0.22 µM (≈ 0.0921 µg/mL). Also, the IC50 in data set [3] was found to be 810 nM; in the data set on NIH3T3 [4] it was 375 nM; in the data set on NIH3T3 [7], 876 nM; with A2780, 301 nM. Further, the “Ratio IC50” value in data set [5] is listed as 2.69; in data set [6], 2.33. For the same compound, the Kb on Tubulin (Homo sapiens) [15] turned out to be 16 ×10⁷ /M.

Take `CCN(CC)CCCC(C)NC(=O)OC1=C(c2cccc3ccccc23)Oc2cc3ccccc3cc2-n2cccc21` (configuration not stated): in the data set with HL-60 [1], the result was Active.

On to `CC[C@]1(O)C[C@@H]2CN(CCc3c([nH]c4ccccc34)[C@@](C(=O)OC)(c3cc4c(cc3OC)N(C)[C@H]3[C@@](O)(C(=O)OC)[C@H](OC(C)=O)[C@]5(CC)C=CCN6CC[C@]43[C@@H]65)C2)C1` [VINBLASTINE], for which the IC50 in data set [3] worked out at 44 nM; with NIH3T3 [4], 1 nM; in the data set with NIH3T3 [7], 70.4 nM; in the data set on A2780, 0.5 nM. Further, the results for the “Ratio IC50” value in data set [5] and in data set [6] were 88 and 70.4, respectively.

Turning to `COC(=O)Nc1nc2ccc(C(=O)c3cccs3)cc2[nH]1` [NOCODAZOLE], the solubility at 12 h in data set [16] is < 1000 µg/mL.

Turning to `CN(C)C(=O)OC1=C(c2cccc3cccnc23)Oc2cc3ccccc3cc2-n2cccc21`, the IC50 in the data set with HL-60 [2] was found to be 300 nM. Moreover, in the data set with GISTT1, the outcome was Active.

Consider `CC(=O)OC1=C(c2cnc3ccccc3c2)Oc2cc3ccccc3cc2-n2cccc21`, for which the outcome with HCC827 [8], in the data set on HCC827 [12], in the data set with B16-F10, with B16-F1, with PC-9 and in the data set with A549 was inactive. The IC50 with HL-60 [2] was 6460 nM. Also, the result with HL-60 [1] was Active.

`O=C1c2cccn2-c2cc3ccccc3cc2OC1c1cccc2ncccc12` (configuration not stated): the IC50 with HL-60 [2] amounted to 2770 nM.

Take `CC(=O)O[C@H]1C(=O)[C@@]2(C)[C@H]([C@H](OC(=O)c3ccccc3)[C@]3(O)C[C@H](OC(=O)[C@H](O)[C@@H](NC(=O)c4ccccc4)c4ccccc4)C(C)=C1C3(C)C)[C@]1(OC(C)=O)CO[C@@H]1C[C@@H]2O` [PACLITAXEL]: the IC50 amounted to 700 nM in data set [3], 25 nM in the data set on NIH3T3 [4], 4880 nM in the data set with NIH3T3 [7] and 3.3 nM with A2780. Further, the “Ratio IC50” value is on record as 212.12 in data set [5] and 195 in data set [6].

Take `O=C1c2cccn2-c2cc3ccccc3cc2OC1c1cccc2cccnc12` (configuration not stated): the IC50 in the data set on HL-60 [2] is 1080 nM.

As for `CCN(CC)CCCC(C)NC(=O)OC1=C(c2cccc3cccnc23)Oc2cc3ccccc3cc2-n2cccc21` (configuration not stated), the inhibition result on Tubulin (Homo sapiens) [9] and on Tubulin (Homo sapiens) [10] was “Active” in each case. For the same compound, the solubility at 20 min, 15 µM in data set [11] stood at 2.89 µM (≈ 1.62 µg/mL). In addition, the IC50 in [3] turned out to be 1350 nM; in the data set with NIH3T3 [4], 2300 nM; in the data set on NIH3T3 [7] it was 2500 nM; in the data set with A2780, 1900 nM. For the same compound, the “Ratio IC50” value in [5] came to 0.71; in [6], 1.08. Further, in the data set with HL-60 [1], the result was Active. On Tubulin (Homo sapiens) [15], the Kb was 114 ×10⁷ /M.
